# RBBP9 inh: inhibitors of human serine hydrolase RBBP9; O75884; recombinant RBBP9, FP-Rh probe fluorescence polarization; inhibition, % at 7.94 µM; actives 0.2% (n = 220,000); AID 1515;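 active = inhibition above the campaign mean of all tested compounds plus 3 SD, cut at about 14% in these data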;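 note: plate controls were DMSO wells with RBBP9 for no effect and wells lacking RBBP9 protein for full effect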
#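 Measured by – fluorescence polarization · Test system – RBBP9 protein · Input – 2.5 µM RBBP9 dispensing solution, before mixing · Measure – percent inhibition from mP, scaled between DMSO and no-protein wells · Benchmarks – DMSO-treated enzyme wells and wells lacking RBBP9 · Times – preincubation 30 min plus labeling 45 min at 25 °C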
# ROMK mod: human ROMK K+ channel modulation, primary screen; Tet-inducible ROMK, thallium flux fluorescence; actives lie on both sides; B-score at 10 µM; actives 2% (n = 130,000); AID 1918;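 active = signal ratio slope over the read window, or its plate-corrected B-score, at least 3 SD from the plate mean, either direction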;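 note: B-score of the F/F0 ratio slope over 7 to 12 s after thallium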
# Target sequence (P48048 whole entry, looked up): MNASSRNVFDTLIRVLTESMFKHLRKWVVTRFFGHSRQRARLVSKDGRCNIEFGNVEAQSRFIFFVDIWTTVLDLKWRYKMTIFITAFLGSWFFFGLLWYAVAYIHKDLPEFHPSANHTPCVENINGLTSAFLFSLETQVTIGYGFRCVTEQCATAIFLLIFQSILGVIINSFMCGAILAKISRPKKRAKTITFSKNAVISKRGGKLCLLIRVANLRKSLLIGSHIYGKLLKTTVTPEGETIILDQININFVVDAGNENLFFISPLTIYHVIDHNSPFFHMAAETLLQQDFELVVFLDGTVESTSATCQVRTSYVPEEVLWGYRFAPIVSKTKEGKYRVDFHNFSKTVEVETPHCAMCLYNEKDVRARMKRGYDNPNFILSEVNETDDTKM
# WT yeast gro inh: growth inhibition of WT yeast, mitochondrial fusion screen. inhibition, % at 10 µM. actives 2.1% (n = 190,000). mitochondrial fusion phenotypic screen, WT strain; in the data active = inhibition above about 58%; tested in S. cerevisiae
# p47phox inh: inhibitors of human p47phox binding; p47phox/p22phox peptide binding, fluorescence polarization, 2 h; inhibition, % at 24.7 µM; actives 0.53% (n = 220,000); AID 1274;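 active = inhibition above about 30%, limit read from the data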;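 note: 0% = p47phox with labelled peptide and 100% = labelled peptide alone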
# 14-3-3 Bad PPI: disrupts binding of bovine 14-3-3 zeta to phospho-Bad peptide; inhibition, % at 21.7 µM; TR-FRET 14-3-3zeta/Dy647-pBad peptide displacement, 1 h; actives 0.71% (n = 220,000);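 active = inhibition above about 70%, limit read from the data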;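 note: 0% = full 14-3-3 plus peptide FRET controls and 100% = background without 14-3-3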
# Target sequence (P63103 whole entry, looked up): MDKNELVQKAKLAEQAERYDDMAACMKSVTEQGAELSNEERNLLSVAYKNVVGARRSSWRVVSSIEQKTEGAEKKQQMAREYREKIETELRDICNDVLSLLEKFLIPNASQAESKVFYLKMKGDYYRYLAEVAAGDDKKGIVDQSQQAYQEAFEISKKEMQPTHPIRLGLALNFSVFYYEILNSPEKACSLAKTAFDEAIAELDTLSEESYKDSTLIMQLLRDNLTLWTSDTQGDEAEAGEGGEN
# KCC2 mod: modulates chloride dependent transport by human KCC2; KCC2 cells, thallium flux FluoZin-2 fluorescence; B-score of Tl+ flux slope (higher = more flux/activation; lower = inhibition) at 10 µM; actives 2.2% (n = 190,000);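 active = thallium flux slope and its plate-corrected score both differing from the plate sample mean at a set confidence after two filtering rounds, in either direction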;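 note: slope of fluorescence scaled to starting intensity during 10 to 20 s after thallium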
# ROMK hit retest: confirmation of human ROMK potassium channel modulators | normalized thallium flux (F/F0 slope) at 10 µM | shares compounds with ROMK mod | actives 54% (n = 3,000) | ROMK thallium flux, fluorescence ratio; active compounds read low;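 active = Flux at 10 µM at least 3 SD below or above vehicle control mean in one or both replicates; inconclusive = no clear call, values can overlap the other calls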
# Starred values were filed as active, the others as inactive; i = inactive; ? = inconclusive; nt = not tested or not shown. Shown are actives, neighbours in structure and some others; about 5.8% of the full set was active somewhere.
SMILES,RBBP9 inh,ROMK mod,WT yeast gro inh,p47phox inh,14-3-3 Bad PPI,KCC2 mod,ROMK hit retest
COc1ccc(NC(=O)Cn2nnc(C(=O)NCCc3ccc(OC)c(OC)c3)c2N)c(OC)c1,-1,-0.48,-9,0,-5,-0.007,nt
Cn1nc(OCC(=O)O)cc1C(F)(F)F,-6,nt,nt,-1,-4,nt,nt
Cn1cccc1/C=N/n1c(-c2ccco2)n[nH]c1=S,2,-0.28,-13,-6,-4,0.091,nt
N[C@@H](Cc1cc(I)c(Oc2ccc(O)c(I)c2)c(I)c1)C(=O)O,-13,nt,1,-77,8,-2.2,nt
O=C(Cn1cc[n+](CC(=O)c2ccc(Cl)cc2Cl)c1)c1ccc(Cl)cc1Cl,-1,-3*,nt,-11,8,-1.7,0.08
NS(=O)(=O)c1ccc(CNS(=O)(=O)c2cccc3nonc23)cc1,-8,0.46,nt,-16,-4,0.51,nt
O=C(N/N=C/c1ccc(-c2cccc(C(F)(F)F)c2)o1)c1ccccc1Br,-8,nt,-3,-21,5,nt,nt
Cc1ccc(Cl)cc1N1CCN(CC(=O)Nc2ccc(CN3CCCCC3)cc2)CC1,2,-4.6*,45,-25,-2,-0.69,0.054*
O=C(C[n+]1cccc(CNC(=O)c2ccc(OC(F)F)cc2)c1)Nc1cccc(C(F)(F)F)c1,-8,-3.1*,-5,-10,-15,-0.28,0.053*
O=C1N(Cc2cccc(Cl)c2)C[C@@H]2C[C@@H](c3cccn3-c3cccnc3)N3CCC[C@@]123,-5,-2.7*,8,-15,-10,0.13,0.061*
Cc1ccc(C)c(-c2[nH]ncc2CN2CCCC(CO)(Cc3ccccc3C)C2)c1 (stereo not drawn),-1,nt,9,-4,-13,nt,nt
Cc1ccc(C2CC2C(=O)NNC(=S)Nc2cccc(Cl)c2)cc1 (stereo not drawn),-4,nt,21,-21,7,0.84,?
N#CC1=C(N)C2=CCCC[C@H]2[C@H](c2cccc(F)c2)C1(C#N)C#N,-5,-2.5*,39,-21,-18,-1.2,0.053*
COCC1CCCN(Cc2cn(-c3ccccc3)nc2-c2ccc3c(c2)OCO3)C1 (stereo not drawn),-6,-1.6,-3,-3,-10,0.17,nt
Cc1ccc(C)c(S(=O)(=O)NC(Cc2c[nH]c3ccccc23)C(=O)O)c1 (stereo not drawn),-8,0.2,-15,1,-5,0.057,nt
CCOC(=O)C1=C(O)/C(=C/c2ccc(OCC(=O)O)c(OC)c2)SC1=Nc1ccc(OC)cc1,-15,nt,-12,-45,-18,-0.26,0.081
CCOc1cc(CN2CCN(c3cccc(C(F)(F)F)c3)CC2)ccc1O,-7,nt,0,5,28,-0.092,nt
Cc1c(Br)cc(C(=O)O)c(C)c1C,1,nt,-12,-3,12,0.15,nt
COC(=O)c1cc(C(=O)N2CCN(c3cccc(Cl)c3)CC2)cc([N+](=O)[O-])c1,5,3.7*,14,5,-6,-0.78,?
CCNS(=O)(=O)c1cccc(C(=O)c2c(C)cc3ccccn23)c1,-8,-1.5,-4,-13,6,-2.3,nt
O=C(/C=C\c1ccc2c(c1)OCO2)Nc1c2c(nn1-c1ccc(Cl)cc1)CSC2,-13,0.027,20,0,1,-1.4,nt
Cc1nn(C)c(C(=O)Nc2ccc(Cl)c([N+](=O)[O-])c2)c1Cl,-8,0.8,-5,-9,-5,0.045,nt
N#Cc1ccccc1S(=O)(=O)Nc1ccc2c(c1)C(=O)OC2,-2,0.79,nt,-14,4,1.3,nt
c1csc(CNc2ncnc3sccc23)c1,-9,-2.9*,5,nt,nt,nt,0.066*
N#C/C(=C/c1ccncc1)c1nc2ccccc2s1,-11,-3.5*,13,-6,-6,0.047,0.053*
SMILES,RBBP9 inh,ROMK mod,WT yeast gro inh,p47phox inh,14-3-3 Bad PPI,KCC2 mod,ROMK hit retest
CCOC(=O)C1=C(CN2CCOCC2)NC(=O)NC1c1cc(C)ccc1C (stereo not drawn),-3,0.81,8,4,-1,0.61,nt
CCOC(=O)c1c(-c2cccs2)csc1NC(=O)CN1CC(C)OC(C)C1 (stereo not drawn),-5,nt,56,-25,-4,-0.14,nt
CC(C)(CO)NCC(=O)Nc1cc(C(F)(F)F)cc(NC(=O)CNC(C)(C)CO)c1Cl,-3,nt,3,-2,-9,0.64,nt
CC(C)=NNc1nc2c(c(=O)[nH]c(=O)n2C)n1CCc1ccccc1,2,-1.7*,0,-5,-12,nt,0.073
c1cc2c3c(cccc3c1)NC1(CCC3(CC1)Nc1cccc4cccc(c14)N3)N2,8,nt,nt,0,-8,-0.39,0.05*
NC(CO)(CO)COCc1ccccc1,-3,0.63,-12,-17,-12,0.75,nt
Nc1cccc(S(=O)(=O)Nc2ccccc2)c1,-4,0.72,-9,-6,-5,nt,nt
CC(Nc1cc(N2CCNCC2)ccc1[N+](=O)[O-])c1ccccc1 (stereo not drawn),-7,-3.2*,19,-2,-5,-0.74,0.053*
CC(=O)NNC(=S)NC(=O)c1ccccc1,-2,0.23,37,4,-11,-0.055,nt
CC(=O)NC12CC3CC(C1)CC(C(=O)OCC(=O)Nc1ncc(Cl)cc1Cl)(C3)C2,-7,-4*,-1,-8,1,0.41,0.072
CC(C)[C@H](NS(=O)(=O)c1ccccc1)C(=O)OCC(=O)N1N=C(c2ccc(Cl)cc2)CC1c1ccco1 (stereo partly drawn),-5,nt,33,-33,2,0.96,nt
Cc1cc(C)c(C)c(OCCCN(C)C)c1,-10,-0.7,-13,-2,38,-0.0013,nt
CCOC(=O)C(NC(C)=O)(NC(C)C)C(F)(F)F (stereo not drawn),-7,nt,nt,-9,4,0.81,nt
Cc1ccccc1-n1c(=O)c2c(n3cnnc13)-c1ccccc1CC21CCCCC1,-6,nt,-24,-12,23,-0.81,nt
Cc1cccc2cc(CN(Cc3nnnn3Cc3ccco3)C3CCCC3)c3nnnn3c12,-4,nt,21,-20,3,-1.1,nt
CN(C)c1ccc2c3c(ccc(N(C)C)c13)C(=O)OC2,4,nt,nt,4,-4,-0.55,0.079
Cc1cccc(NC(=O)C(C)OC(=O)c2ccccc2NS(=O)(=O)c2cc(C)c(C)c([N+](=O)[O-])c2)c1 (stereo not drawn),4,-3*,9,-24,14,-0.85,0.061*
O=C(CSc1ncc(-c2ccccc2)n1C1CCCC1)N1CCc2ccccc21,4,-2.7*,-6,-19,13,nt,?
O=C(c1ccc(S(=O)(=O)NCC2CCCO2)cc1)N1CCN(c2cccc(Cl)c2)CC1 (stereo not drawn),-2,-1.1,5,0,-5,-1.5,nt
O=C(CN1CCCC1=O)NC1C2CC3CC(C2)CC1C3 (stereo not drawn),-6,nt,0,3,-12,0.75,nt
O=C(/C=C/c1cccs1)NC(=S)Nc1ccccc1,-1,1.1,12,-7,-8,nt,nt
